Source: PMC8167812 (Cell reports, 2021)

What was measured:
Clr4-SET = Clr4-SET (Schizosaccharomyces pombe, UniProt O60016); assay: Thermal shift assay, Clr4-SET; assay type: binding, fission yeast (S. pombe); conditions: without peptide, SYPRO orange, Figure S3C
Outline: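 Clr4 SET domain (residues 190–490) was expressed in Rosetta E. coli and purified on Talon resin. Protein at 3 μM was mixed with 150 μM SAM in 50 mM Tris pH 8.0, 1 mM EDTA and 0.5 mM DTT, held 10 min at room temperature then 10 min on ice. SYPRO orange was added and the sample ramped 25–99 °C in 1 °C steps over 75 min. Curves were min–max normalised; samples were run in duplicate.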

TetR-Clr4 at tetO = assay: ChIP analysis of TetR-Clr4 release from tetO after tetracycline addition; assay type: cell-based, fission yeast (S. pombe); conditions: tetracycline 10 μM

Sequence of Clr4-SET (O60016 190-490): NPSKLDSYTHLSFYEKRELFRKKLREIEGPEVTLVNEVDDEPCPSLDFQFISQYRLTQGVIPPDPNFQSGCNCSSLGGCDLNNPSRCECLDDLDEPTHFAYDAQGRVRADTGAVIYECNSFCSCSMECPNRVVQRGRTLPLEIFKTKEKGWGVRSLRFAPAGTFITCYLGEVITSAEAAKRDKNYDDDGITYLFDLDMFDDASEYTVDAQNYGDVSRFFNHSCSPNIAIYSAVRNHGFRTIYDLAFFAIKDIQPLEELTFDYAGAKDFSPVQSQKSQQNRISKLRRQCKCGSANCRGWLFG

| SMILES | thermal stability of Clr4 on addition of SAM alone (Clr4-SET) | release of TetR-Clr4 from tetO (TetR-Clr4 at tetO; hht3-K9M cells, samples at 5, 10, and 20 minutes) | time in which most TetR-Clr4 is released from tetO (TetR-Clr4 at tetO; 30°C, ChIP-qPCR normalized to act1+) [min] |
| --- | --- | --- | --- |
| C[S+](CC[C@H](N)C(=O)[O-])C[C@H]1O[C@@H](n2cnc3c(N)ncnc32)[C@H](O)[C@@H]1O (stereo partly drawn) [SAM, S-adenosyl-methionine] | greater thermal stability of Clr4 | – | – |
| CN(C)[C@@H]1C(O)=C(C(N)=O)C(=O)[C@@]2(O)C(O)=C3C(=O)c4c(O)cccc4[C@@](C)(O)[C@H]3C[C@@H]12 [tetracycline] | – | a delay in the release of TetR-Clr4 | ≤ 5 |
